Laboratory results as given in paper PMC6893084 (Journal of thrombosis and haemostasis : JTH, 2019).
Several values for one entry are separate records, joined by “and”; a condition that tells them apart may be missing. Equal entries are not always repeated. Where two headings read alike, the source gives them in different places.

Columns and labels:
SCI–FXIa complex = SCI–FXIa complex (Homo sapiens, UniProt P03951); experiment: In vitro reversibility of SCI inhibition of FXIa by antidotes, S-2366 hydrolysis; type: biochemical; conditions: for restoration potency (EC50) / restoration yield (ΔY) of FXIa activity: FXIa inhibited by 2 μM of SCI, pH 7.4, 37 °C
SCI–FXIa complex, sequence (P03951 388-625 limits assumed): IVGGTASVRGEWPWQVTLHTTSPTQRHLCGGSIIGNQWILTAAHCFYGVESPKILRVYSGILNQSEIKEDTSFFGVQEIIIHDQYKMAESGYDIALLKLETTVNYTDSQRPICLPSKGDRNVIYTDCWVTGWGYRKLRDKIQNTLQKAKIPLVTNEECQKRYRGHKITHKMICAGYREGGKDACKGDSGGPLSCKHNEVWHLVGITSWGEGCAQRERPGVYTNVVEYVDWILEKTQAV
SCI–FXIa complex, sequence (P03951 19-387 limits assumed): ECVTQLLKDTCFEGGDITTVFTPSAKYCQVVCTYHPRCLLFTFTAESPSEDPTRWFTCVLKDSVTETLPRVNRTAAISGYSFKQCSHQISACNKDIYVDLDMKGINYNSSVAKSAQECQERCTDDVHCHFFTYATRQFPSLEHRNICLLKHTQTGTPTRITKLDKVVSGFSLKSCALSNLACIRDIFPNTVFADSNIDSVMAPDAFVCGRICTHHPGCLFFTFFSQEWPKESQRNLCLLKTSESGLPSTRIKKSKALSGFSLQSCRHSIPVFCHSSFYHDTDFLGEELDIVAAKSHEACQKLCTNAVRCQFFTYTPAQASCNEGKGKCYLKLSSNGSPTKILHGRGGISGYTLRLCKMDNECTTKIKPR

FXIa [1] = target: T1, FXIa (Homo sapiens, UniProt P03951); experiment: Direct inhibition of FXIa, S-2366 chromogenic substrate hydrolysis; type: biochemical
T1 sequence (P03951 388-625 limits assumed): as the sequence (P03951 388-625 limits assumed) above
T1 sequence (P03951 19-387 limits assumed): as the sequence (P03951 19-387 limits assumed) above
Method in brief: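 Full-length wild-type purified human FXIa hydrolysing chromogenic substrate S-2366 in 20 mM Tris-HCl, pH 7.4, 37 °C, with varying test compound. Activity taken as the initial rate of absorbance increase at 405 nm. A logistic dose–response equation fitted to residual protease activity gave IC50, efficacy (ΔY) and Hill slope.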

Thrombin [2] = target: T2, Thrombin (Homo sapiens, UniProt P00734); experiment: Chromogenic substrate hydrolysis assay, thrombin; type: biochemical
Method in brief: (§1)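 Each purified human protease was tested against varying test compound levels under optimal conditions taken from the literature. A chromogenic substrate was used, except for FXIIIa, which used a fluorescence bisubstrate format. Protease activity versus concentration was fitted by non-linear regression to a logistic equation, giving IC50, efficacy (ΔY) and Hill slope.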

FXa = FXa (Homo sapiens, UniProt P00742); experiment: Chromogenic substrate hydrolysis assay, FXa; type: biochemical
FXa, sequence (P00742 235-488 limits assumed): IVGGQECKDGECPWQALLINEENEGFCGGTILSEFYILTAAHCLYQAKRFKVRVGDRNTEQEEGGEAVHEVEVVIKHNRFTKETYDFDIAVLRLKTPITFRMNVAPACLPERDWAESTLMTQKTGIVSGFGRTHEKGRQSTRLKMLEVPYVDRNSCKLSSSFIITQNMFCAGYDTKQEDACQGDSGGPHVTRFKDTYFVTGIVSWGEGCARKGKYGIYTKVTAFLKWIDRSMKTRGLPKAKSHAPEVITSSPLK
FXa, sequence (P00742 41-179 partner limits assumed): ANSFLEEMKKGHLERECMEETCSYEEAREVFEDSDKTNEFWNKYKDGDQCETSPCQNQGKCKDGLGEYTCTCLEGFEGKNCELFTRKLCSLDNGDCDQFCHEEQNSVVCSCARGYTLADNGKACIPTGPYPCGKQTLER
Method in brief: as §1

FVIIa/TF = FVIIa/TF (Homo sapiens, UniProt P08709); experiment: Chromogenic substrate hydrolysis assay, FVIIa/TF; type: biochemical
Method in brief: as §1

FIXa = FIXa (Homo sapiens, UniProt P00740); experiment: Chromogenic substrate hydrolysis assay, FIXa; type: biochemical
FIXa, sequence (P00740 227-461 limits assumed): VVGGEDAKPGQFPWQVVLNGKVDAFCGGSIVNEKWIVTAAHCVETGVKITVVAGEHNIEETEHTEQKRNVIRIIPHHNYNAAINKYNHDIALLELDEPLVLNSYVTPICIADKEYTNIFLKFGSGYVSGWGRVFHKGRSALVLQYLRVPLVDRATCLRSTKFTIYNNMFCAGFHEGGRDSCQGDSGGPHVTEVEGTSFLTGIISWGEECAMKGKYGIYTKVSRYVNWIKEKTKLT
FIXa, sequence (P00740 47-191 partner limits assumed): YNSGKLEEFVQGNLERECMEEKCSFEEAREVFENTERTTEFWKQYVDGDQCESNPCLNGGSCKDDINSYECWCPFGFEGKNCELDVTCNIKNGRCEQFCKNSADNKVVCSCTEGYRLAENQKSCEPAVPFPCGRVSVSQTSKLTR
Method in brief: as §1

FXIIa = FXIIa (Homo sapiens, UniProt P00748); experiment: Chromogenic substrate hydrolysis assay, FXIIa; type: biochemical
Method in brief: as §1

FXIIIa = FXIIIa (Homo sapiens, UniProt P00488); experiment: Fluorescence-based bisubstrate assay, FXIIIa; type: biochemical
Method in brief: as §1

Plasmin = Plasmin (Homo sapiens, UniProt P00747); experiment: Chromogenic substrate hydrolysis assay, plasmin; type: biochemical
Method in brief: as §1

Plasma Kallikrein = Plasma Kallikrein (Homo sapiens, UniProt P03952); experiment: Chromogenic substrate hydrolysis assay, plasma kallikrein; type: biochemical
Method in brief: as §1

Trypsin = experiment: Chromogenic substrate hydrolysis assay, trypsin; type: biochemical, human
Method in brief: as §1

Chymotrypsin = experiment: Chromogenic substrate hydrolysis assay, chymotrypsin; type: biochemical, human
Method in brief: as §1

rFXIa-FLWT = rFXIa-FLWT (Homo sapiens, UniProt P03951); experiment: Direct inhibition of recombinant full-length wild type FXIa, S-2366 hydrolysis; type: biochemical; conditions: pH 7.4, 37 °C
rFXIa-FLWT, sequence (P03951 388-625 limits assumed): as the sequence (P03951 388-625 limits assumed) above
rFXIa-FLWT, sequence (P03951 19-387 limits assumed): as the sequence (P03951 19-387 limits assumed) above

rFXIa-FLABS1 = rFXIa-FLABS1 (Homo sapiens, UniProt P03951); type: biochemical
rFXIa-FLABS1, sequence (P03951 388-625 limits assumed): as the sequence (P03951 388-625 limits assumed) above

rFXIa-FLABS2 = rFXIa-FLABS2 (Homo sapiens, UniProt P03951, K547A/R548A/R550A); type: biochemical
rFXIa-FLABS2, sequence (P03951 388-625 K547A/R548A/R550A limits assumed): as the sequence (P03951 388-625 limits assumed) above, with K160A, R161A, R163A counted along it
rFXIa-FLABS2, sequence (P03951 19-387 limits assumed): as the sequence (P03951 19-387 limits assumed) above

FXIa [3] = target: T1, FXIa; experiment: Fluorescence titration, intrinsic tryptophan fluorescence of FXIa; type: binding
DEGR-FXIa [4] = target: T3, DEGR-FXIa (Homo sapiens, UniProt P03951); experiment: Fluorescence titration, dansyl fluorescence of DEGR-FXIa; type: binding; conditions: pH 7.4, 37 °C
T3 sequence (P03951 388-625 limits assumed): as the sequence (P03951 388-625 limits assumed) above
T3 sequence (P03951 19-387 limits assumed): as the sequence (P03951 19-387 limits assumed) above

[5] = target: human, wild-type, full-length FXIa (Homo sapiens, UniProt P03951); experiment: Michaelis-Menten kinetics of S-2366 hydrolysis by FXIa in the presence of SCI; type: biochemical; conditions: pH 7.4, 37 °C
human, wild-type, full-length FXIa, sequence (P03951 388-625 limits assumed): as the sequence (P03951 388-625 limits assumed) above
human, wild-type, full-length FXIa, sequence (P03951 19-387 limits assumed): as the sequence (P03951 19-387 limits assumed) above

FXIa [6] = target: T1, FXIa; experiment: Competition between SCI and UFH, S-2366 hydrolysis assay; type: biochemical; conditions: UFH increased from 0 to 150 μM; pH 7.4, 37 °C
Method in brief: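 Purified full-length human FXIa hydrolysing S-2366 in 20 mM Tris-HCl, pH 7.4, 37 °C, read as initial rate of absorbance rise at 405 nm. Inhibition curves were run with unfractionated heparin at 0, 5, 50 or 150 μM. Fitted to a logistic dose–response equation for IC50, ΔY and Hill slope.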

human plasma [7] = experiment: Activated partial thromboplastin time; type: biochemical
human plasma [8] = experiment: Prothrombin time; type: biochemical; conditions: even at 150 μM
Method in brief: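 One-stage recalcification clotting assay of human plasma containing varying levels of test compound. Clotting was started with Thromboplastin-D and CaCl2 at 37 °C and time to clot recorded. Clotting time versus concentration was fitted with a quadratic equation to give the concentration that doubles clotting time.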

plasma = experiment: Plasma clotting times in the presence of added FXI neutralizing antibody; type: biochemical; conditions: antibody 9 μg per 300 μL; SCI as high as 100 μM
Method in brief: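 Plasma APTT was measured by a one-stage recalcification assay at 37 °C, with clotting initiated by CaCl2. Plasma contained FXI-neutralizing antibody at 9 μg per 300 μL, and test compound was varied over a wide concentration range.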

human whole blood [9] = experiment: Thromboelastography; conditions: ex vivo
Method in brief: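 Citrated human whole blood with varying levels of test compound or enoxaparin was recalcified with CaCl2 to start clotting. The cup oscillated through a 4° 45ˋ angle at 0.1 Hz. Reaction time (min), angle (deg), maximum amplitude and shear elastic modulus were recorded automatically.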

human whole blood [10] = experiment: Hemostasis analysis; conditions: ex vivo
Method in brief: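 Citrated human whole blood was spiked with varying levels of test compound or enoxaparin and recalcified with CaCl2. A cone was lowered into the blood, and tension from platelets attaching within the fibrin meshwork was recorded automatically as platelet contractile force, thrombin generation time and clot elastic modulus.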

Rat tail bleeding = type: in vivo
Mouse tail bleeding = type: in vivo; conditions: IV 35 μg/mouse SCI vs 300 μg enoxaparin
Method in brief: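 Test compound or enoxaparin comparator was given IV, then the tail was transected. Blood loss (mg) and time to cessation of bleeding were measured, with n = 4–7 per group. Groups were compared by two-tailed t-tests with unequal variance.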

[11] = FeCl3-induced arterial thrombosis model in rats; type: in vivo, rat
Method in brief: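 Female Wistar rats (~250 g), under ketamine/xylazine with isoflurane maintenance. Test compound (250, 500 or 2000 μg/rat) or enoxaparin in PBS was infused into the tail vein. After 5 min, 10% FeCl3-soaked filter paper was applied to the exposed abdominal aorta between two sutures for 10 min. The clot matured 15 min, sutures were tightened, and thrombus wet and dry weights recorded.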

[12] = Thromboplastin-induced venous thrombosis model in rats; type: in vivo; conditions: 250 μg per rat
FXIa [13] = target: T1, FXIa; experiment: FXIa inhibition with sub-optimal chromogenic substrate Spectrozyme TH; type: biochemical
FXIa [14] = target: T1, FXIa; experiment: FXIa cleavage of macromolecular substrate FIX to FIXa; type: biochemical
Thrombin [15] = target: T2, Thrombin; experiment: Thrombin inhibition with sub-optimal chromogenic substrate S-2366; type: biochemical
rat plasma = experiment: APTT of rat plasma; type: biochemical
[16] = tested on: human plasma deficient of antithrombin and heparin cofactor II; experiment: Clotting of human plasma deficient of antithrombin or heparin cofactor II; type: biochemical; conditions: plasma deficient in antithrombin or heparin cofactor II
DEGR-FXIa [17] = target: T3, DEGR-FXIa; experiment: Acrylamide quenching of dansyl fluorescence of DEGR-FXIa; type: binding; conditions: 2 μM SCI; acrylamide 0–800 mM
Method in brief: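 Dansyl-labelled active-site-blocked human FXIa (DEGR-FXIa) in 20 mM Tris-HCl, pH 7.4, 37 °C. Acrylamide (0–800 mM) was added sequentially with or without a fixed level of test compound. Dansyl emission was recorded with excitation at 345 nm. Data were fitted to linear or quadratic Stern–Volmer equations.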

[18] = tested on: HT-29 colorectal cell line; conditions: HT-29, SCI as high as 100 μM; cited from earlier work

O=S(=O)(O)OC[C@H]1O[C@@](COS(=O)(=O)O)(O[C@H]2O[C@H](COS(=O)(=O)O)[C@@H](OS(=O)(=O)O)[C@H](OS(=O)(=O)O)[C@H]2OS(=O)(=O)O)[C@@H](OS(=O)(=O)O)[C@@H]1OS(=O)(=O)O [SOS, sucrose octasulfate]
restoration potency (EC50) (SCI–FXIa complex): 750 µg/mL
restoration yield (ΔY) of FXIa activity (SCI–FXIa complex): ~ 39%

polybrene
restoration potency (EC50) (SCI–FXIa complex): 0.4 µg/mL
restoration yield (ΔY) of FXIa activity (SCI–FXIa complex): ~ 88%

protamine sulfate
restoration potency (EC50) (SCI–FXIa complex): 14.0 µg/mL
restoration yield (ΔY) of FXIa activity (SCI–FXIa complex): ~ 69%

sulfated chiro-inositol [SCI]
potency relative to SPGG (better) (FXIa [1]; FXIa inhibition): ~ 2 fold and 2 fold
efficacy of FXIa inhibition (FXIa [1]; S-2366, pH 7.4, 37 °C): 100%
IC50 (FXIa [1]; full length, wild type, purified human FXIa, S-2366, pH 7.4, 37 °C): 280 ± 10 nM
IC50 (FXIa [1]; read-out: potency of FXIa inhibition): 280 nM and ~280 nM
IC50 (Thrombin [2]): > 40 µM
IC50 (FXa): > 40 µM
IC50 (FVIIa/TF): > 50 µM
IC50 (FIXa): > 65 µM
IC50 (FXIIa): > 50 µM
IC50 (FXIIIa): > 90 µM
IC50 (Plasmin): > 40 µM
IC50 (Plasma Kallikrein): > 65 µM
IC50 (Trypsin): > 50 µM
IC50 (Chymotrypsin): > 40 µM
IC50 (rFXIa-FLWT): 4.2 ± 0.6 µM
potency relative to rFXIa-FLWT (rFXIa-FLABS1): essentially identical
IC50 (rFXIa-FLABS1; full length FXIa missing A3 domain's HBS): 3000 ± 200 nM
reduction in efficacy relative to rFXIa-FLWT (rFXIa-FLABS2): ~ 20%
weaker inhibition relative to rFXIa-FLWT (rFXIa-FLABS2): ~ 5 fold
IC50 (rFXIa-FLABS2; full length FXIa missing catalytic domain's HBS): 20.7 ± 3.6 µM
Kd (FXIa [3]; intrinsic fluorescence, pH 7.4, 37 °C): 63 ± 11 nM
saturating increase in intrinsic fluorescence (FXIa [3]; pH 7.4, 37 °C): 133%
stoichiometry of SCI binding to dimeric FXIa (FXIa [3]; spectrofluorometric titration): 1.83±0.08
increase in dansyl fluorescence (DEGR-FXIa [4]): 152%
Kd (DEGR-FXIa [4]; read-out: affinity (KD), dansyl fluorescence): 25 nM
decrease of VMAX [5]: ~ 4 fold
VMAX in the presence of SCI ([5]; decreased from 52.1): 14.2 mAU/min
increase of IC50 of FXIa inhibition with UFH (FXIa [6]): ~ 6 fold
reversibility with protamine (SCI–FXIa complex; protamine as antidote): > 50%
concentration for 2-fold increase in APTT (human plasma [7]): 32.2 µM
impact on the PT (human plasma [8]): minimal
effect on plasma clotting times with FXI neutralizing antibody (plasma): did not significantly impact plasma clotting times
effect on TEG parameters (human whole blood [9]): increase time to initial fibrin formation, while decrease all other parameters
effect on HAS parameters (human whole blood [10]): reduced platelet contractile force and clot elastic modulus, whereas prolonged force onset time
blood loss (Rat tail bleeding; 250 μg/rat IV, n=15, PBS 147±29 mg): 119 ± 41 mg
tail bleeding time (Rat tail bleeding; 250 μg/rat, PBS 13±4): 14 ± 4 min
blood loss and bleeding time (Mouse tail bleeding): much lower than that induced by enoxaparin
wet weight of thrombus lower than negative control (PBS) ([11]; 250 μg per rat): ~ 33%
wet weight of thrombus ([11]; 250 μg per rat, n=14, PBS 43.35±2.63 mg): 28.85 ± 2.12 mg
decrease of average dry thrombus weight vs PBS ([11]; 500 or 2000 μg/animal): 55–63%
decrease of average wet thrombus weight vs PBS ([11]; 500 or 2000 μg/animal): 53–55%
reduction of average dry weight of thrombus [12]: 48%
wet weight of thrombus less than PBS group [12]: ~ 42%
wet weight of thrombus ([12]; n=13, PBS 38.61±3.56 mg): 22.46 ± 1.14 mg
inhibition of FXIa with Spectrozyme TH (FXIa [13]): potent inhibition
inhibition of FXIa cleavage of FIX to FIXa (FXIa [14]): dose-dependently inhibited
inhibition of thrombin with S-2366 (Thrombin [15]): essentially no inhibition
effect on APTT of rat plasma (rat plasma): preferentially enhance APTT
effect on APTT of serpin-deficient plasma [16]: preferentially prolonged the APTT
dansyl fluorescence of SCI–DEGR-FXIa complex on acrylamide addition (DEGR-FXIa [17]): remained invariant
cellular toxicity (cell death) [18]: No significant adverse effect
highest dose studied relative to effective dose (Maximum tolerated dose; 25 mg/animal, no bleeding or cellular toxicity): > 100 fold
tolerability (mobility, weight loss, bleeding) (Maximum tolerated dose; rats, 5, 10 and 25 mg per animal IV, n=3/group, 7 days observation): well tolerated
